Calls of active or inactive are those of the source.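 How the source made its calls, unless noted: active means fluorescence slope higher than the sample average by over 3 SD (cut at about -0.22 in these data, passing the limit was not always enough); inactive means the rest.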

The nature of test [1]: inhibitors of TNFa-induced NFkB p65 translocation, primary screen, imaging, HUVEC, MLSMR starter and 10KST1 sets (AID 438;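 active means inhibition above 20% together with a positive visual image hit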;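 further: compound added about 3h40 before a 20 min TNFalpha stimulation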;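 on inhibition: signal is the nuclear over cytoplasmic p65 intensity ratio per well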). The conditions noted are these: HUVEC TNFa-induced p65 nuclear translocation; cell count: measured here: nuclei count (cytotoxicity indicator), at 2.08 µM; inhibition: at 2 µM, stronger effect = higher value, 0% TNFa-plus-vehicle, 100% no-TNFa wells.
Test [2] in a line: inhibitors of E-selectin induction by TNFa, primary screen, imaging, HUVEC, immunofluorescence, MLSMR starter and 10KST1 sets (AID 487;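 active means visually confirmed hit in the image check and inhibition above 20%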;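 on inhibition: signal is fraction of cell area covered by stained E-selectin grains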;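 on nuclei count: 100% = median nuclei count of all wells on the same plate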). The conditions noted are these: HUVEC TNFalpha-induced E-selectin immunofluorescence imaging, at 2 µM; inhibition: stronger effect = higher value; nuclei count: measured here: cell number, toxicity.
Test [3] in a line: DUSP6 inhibitors restoring Erk phosphorylation by chemical complementation, primary imaging in DUSP6-transfected HeLa (AID 609;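 active means compounds giving at least 50% inhibition in the cell-based MKP-3 phosphatase rescue imaging test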;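 on inhibition: phospho-Erk level distribution per well compared with pooled transfected vehicle control wells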). The conditions noted are these: HeLa MKP-3 transfected, phospho-Erk imaging KS statistic, at 10 µM, cells stimulated with TPA for 15 min.
Test [4] addresses Dual specificity protein phosphatase 6 (Homo sapiens) (UniProt Q16828). The test is described as above. The conditions noted are these: HeLa MKP-3 transfected, phospho-Erk imaging KS statistic; at 10 µM; stronger effect = higher value; cells stimulated with TPA for 15 min.
Test [5] addresses Voltage-gated potassium channel subunit beta-2 (Rattus norvegicus) (UniProt P62483). As to the kind of experiment: KvBeta enzyme negative modulators, primary screen, biochemical, NADPH fluorescence (AID 622).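 Further: slope of raw intensity against log time taken from 70 to 1610 s.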 The conditions noted are these: recombinant KvBeta, 4-cyanobenzaldehyde reduction, at 10 µM, stronger effect = higher value.
Test [6] shares this target. As to the kind of experiment: KvBeta positive modulators, primary screen, biochemical, NADPH fluorescence (AID 623;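 active means NADPH fluorescence slope more negative than the mean of all samples by about 3 SD, 99.7% confidence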;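 further: fluorescence intensity change per second fitted from 20 to 320 s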). The conditions noted are these: Recombinant KvBeta, NADPH fluorescence decrease slope, 10 min; at 10 µM; stronger effect = lower value.
Test [7] concerns the target Alpha-2C adrenergic receptor (Homo sapiens) (UniProt P18825). As to the kind of experiment: modulators of alpha2C/GIRK thallium flux, primary screen, cell-based, HEK293 alpha2C/GIRK1/2 (AID 624;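 active means fluorescence slope after compound addition differing from the mean of all screened samples at 99.7% confidence, in either direction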;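 further: slope of fluorescence ratio to pre-addition baseline per second over 15 to 24 s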). The conditions noted are these: thallium flux BTC fluorescence, at 10 µM, actives lie on both sides.
Test [8] in a line: inhibitors of larval lipid processing in zebrafish, primary screen, whole organism, PED6 fluorescence, gall bladder and intestine (AID 686;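 active means a full or partial loss of lipid-probe fluorescence in the fish gall bladder, intestine or both, judged by eye; inactive means no fluorescence loss, or compound toxic to the fish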;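 further: larvae 5 to 7 days old with five fish per well; signal comes from phospholipase A2 cleavage of quenched PED6 carried via bile; overnight exposure to compound and PED6 before scoring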). The conditions noted are these: Zebrafish larvae PED6 lipid processing, fluorescence scoring; screened at 20 µM (by protocol). The essentials: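 Also added: quenched phospholipase substrate PED6, 100 nM final, ingested by larvae; System: zebrafish larvae, 5-7 d; Quantity: 5 larvae per well; Compound: 20 µM single dose; Schedule: overnight compound and PED6 incubation; Read-out: visual per-well fluorescence inhibition score; Measured by: By-eye fluorescence microscopy; Medium: E3.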

Test [9] is described as follows: inhibitors of Chlamydomonas gravitaxis, primary screen, whole organism, Chlamydomonas reinhardtii, WT vs cilia-less mutant, absorbance, 96-well (AID 463189;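 active means inhibition at or above 50% relative to wild type and mutant plate controls; inactive means inhibition below 50%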;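 further: 0% = wild type cc124 cells in DMSO and 100% = ciliumless bld1 mutant cells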). The conditions noted are these: OD600 absorbance, 2 days, at 10 µM, stronger effect = higher value.
[10] abbreviates: measured here: cell density z-score.
Where [11] appears, read: measured here: nuclear c-Myc green intensity z-score.
The mark [12] stands for this setting: measured here: nuclear pErk red intensity z-score, stronger effect = higher value.

Chain of Alpha-2C adrenergic receptor (Homo sapiens) (P18825 whole entry, looked up): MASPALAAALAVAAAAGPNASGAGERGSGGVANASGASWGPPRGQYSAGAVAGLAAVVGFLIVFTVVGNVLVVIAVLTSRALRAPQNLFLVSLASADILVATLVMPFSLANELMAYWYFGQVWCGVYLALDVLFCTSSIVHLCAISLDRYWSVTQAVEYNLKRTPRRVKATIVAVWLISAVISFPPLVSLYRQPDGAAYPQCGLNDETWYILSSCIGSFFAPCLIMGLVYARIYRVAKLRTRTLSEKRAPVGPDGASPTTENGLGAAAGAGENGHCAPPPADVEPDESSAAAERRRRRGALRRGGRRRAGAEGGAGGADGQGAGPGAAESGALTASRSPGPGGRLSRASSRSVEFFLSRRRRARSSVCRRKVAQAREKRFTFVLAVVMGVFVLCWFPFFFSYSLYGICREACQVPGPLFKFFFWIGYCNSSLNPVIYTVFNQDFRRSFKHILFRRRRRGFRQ
Chain of Voltage-gated potassium channel subunit beta-2 (Rattus norvegicus) (P62483 whole entry, looked up): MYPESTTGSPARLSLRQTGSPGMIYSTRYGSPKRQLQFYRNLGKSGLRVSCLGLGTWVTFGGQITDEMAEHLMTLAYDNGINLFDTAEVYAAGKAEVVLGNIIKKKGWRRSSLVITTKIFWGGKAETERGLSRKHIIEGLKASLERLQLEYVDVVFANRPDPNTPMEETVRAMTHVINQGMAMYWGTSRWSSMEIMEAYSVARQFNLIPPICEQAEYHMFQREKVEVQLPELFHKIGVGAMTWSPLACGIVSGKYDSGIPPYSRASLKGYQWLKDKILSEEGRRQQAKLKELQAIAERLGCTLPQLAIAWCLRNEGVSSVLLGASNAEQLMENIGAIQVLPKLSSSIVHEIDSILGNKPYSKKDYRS
Chain of Dual specificity protein phosphatase 6 (Homo sapiens) (Q16828 whole entry, looked up): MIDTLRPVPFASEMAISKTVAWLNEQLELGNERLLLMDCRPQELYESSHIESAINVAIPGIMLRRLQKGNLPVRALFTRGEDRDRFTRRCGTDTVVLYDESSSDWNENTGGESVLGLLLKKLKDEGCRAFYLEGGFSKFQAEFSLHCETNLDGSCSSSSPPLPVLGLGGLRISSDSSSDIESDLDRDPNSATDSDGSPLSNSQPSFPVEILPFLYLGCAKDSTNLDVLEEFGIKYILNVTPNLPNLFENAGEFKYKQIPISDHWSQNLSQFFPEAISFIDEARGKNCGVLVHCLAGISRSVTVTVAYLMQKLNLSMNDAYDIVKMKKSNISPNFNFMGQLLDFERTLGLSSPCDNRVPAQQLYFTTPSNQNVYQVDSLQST

`CCC12CN3CC(CC)(CN(C1)C3c1c(O)ccc3ccccc13)C2=O` (centres undefined): in [1], the cell count is 585. For the same molecule, the inhibition (in general, the drop in the measured response relative to a control, in per cent) in [1] was -1.9% (inactive); in test [2], -44.2% (inactive); in [4], 9.82% (inactive); in test [9], 6.95% (inactive). The nuclei count in [2] came out at 185%. For the same molecule, the z-score in [3] (setting [10]) was -0.501; in [3] (setting [11]) it was 0.162; in test [3] (setting [12]), 0.594. In addition, in [5], the fluorescence slope was -0.336 (inactive). Moreover, the NADPH fluorescence slope in test [6] was 5.6e-06 (inactive). Moreover, the slope in test [7] is 0.00425 (inactive). Further, the molecule was called inactive in test [8].

For `O=C1CCc2nc3ccccc3c(=O)n2N1`, the cell count in test [1] amounted to 452. Besides, the inhibition in test [1] was -12.6% (inactive); in test [2], 21.9% (inactive); in test [4], 11.9% (inactive); in test [9] it was 23.6% (inactive). Also, the nuclei count in test [2] worked out at 104%. Besides, the z-score is -0.985 in test [3] (setting [10]), 0.704 in test [3] (setting [11]) and -0.802 in test [3] (setting [12]). Also, in test [5], the fluorescence slope was -0.488 (inactive). Besides, the NADPH fluorescence slope in test [6] is -4.1e-05 (inactive). For the same molecule, in test [7], the slope was 0.00483 (inactive). Also, the molecule was classed as inactive in [8].

For `CCOC(=O)c1cnc(SC2CC(=O)N(c3cccc(OC)c3)C2=O)nc1N` (centres undefined), the cell count in [1] came out at 591. Also, the inhibition in [1] was -4.7% (inactive); in test [2], -23.7% (inactive); in [4], -8.76% (inactive); in test [9], -8.83% (inactive). Besides, in [2], the nuclei count was found to be 155%. The z-score in test [3] (setting [10]) was 0.0661; in test [3] (setting [11]), -0.104; in test [3] (setting [12]), -0.161. For the same molecule, in test [5], the fluorescence slope is -0.317 (inactive). The NADPH fluorescence slope in test [6] was -9.7e-06 (inactive). For the same molecule, the slope in [7] was 0.00504 (inactive). For the same molecule, in test [8], the molecule was called inactive.

Take `CC1(C)NC(=O)N(CC(O)Cn2nnc3ccccc32)C1=O` (centres undefined): the cell count in test [1] came to 372. The inhibition is 3.9% (inactive) in [1], -188% (inactive) in [2], -7.28% (inactive) in test [4] and 6.41% (inactive) in test [9]. The molecule also displayed a nuclei count in test [2] of 122%. In addition, the z-score was 0.214 in test [3] (setting [10]), 0.212 in [3] (setting [11]) and 2.03 in test [3] (setting [12]). In addition, in [5], the fluorescence slope was -0.357 (inactive). Moreover, the NADPH fluorescence slope in test [6] was 2.5e-05 (inactive). Moreover, the slope in [7] was 0.0051 (inactive). Moreover, the call in [8] was inactive.

In the case of `COc1ccc(C2N3CC4(C)CN2CC(C)(C3)C4O)cc1OC` (centres undefined), the cell count in test [1] turned out to be 348. Further, the inhibition in [1] is -20.6% (inactive); in [2] it was -105% (inactive); in test [4] it was -5.26% (inactive); in [9] it was 37% (inactive). The same molecule displayed a nuclei count in [2] of 122%. The figures for the z-score in test [3] (setting [10]), in test [3] (setting [11]) and in [3] (setting [12]) were 0.441, -1.49 and -0.949, respectively. In addition, the fluorescence slope in [5] was -0.473 (inactive). In addition, the NADPH fluorescence slope in test [6] was -7.1e-05 (inactive). Also, the slope in test [7] was 0.00557 (inactive). Also, in test [8], the molecule was called inactive.

For the molecule `O=C(O)c1nsc(Cl)c1Cl`, in [1], the cell count was 628. Further, the inhibition in [1] was -18.8% (inactive); in test [2], 39.2% (inactive); in test [4], -6.06% (inactive); in test [9], 6.17% (inactive). The molecule further showed a nuclei count in [2] of 170%. Further, the z-score was -0.315 in test [3] (setting [10]), -1.86 in test [3] (setting [11]) and 0.801 in [3] (setting [12]). Also, in [5], the fluorescence slope was -0.386 (inactive). In addition, the NADPH fluorescence slope in test [6] was -3.3e-06 (inactive). In addition, in test [7], the slope was 0.00603 (inactive). Also, the result in test [8] was inactive.

As to `O=C(c1ccc(=O)oc1)N1CCN(c2ccc(F)cc2)CC1`, in test [1], the cell count worked out at 328. Besides, the inhibition was -4.5% (inactive) in [1], -1.9% (inactive) in [2], 17.4% (inactive) in test [4] and 31% (inactive) in [9]. Further, the nuclei count in [2] is 95.2%. In addition, the z-score in test [3] (setting [10]) is -0.519; in test [3] (setting [11]), -0.0445; in test [3] (setting [12]), 0.228. Besides, the fluorescence slope in test [5] is -0.364 (inactive). For the same molecule, the NADPH fluorescence slope in test [6] is -4.3e-05 (inactive). The slope in test [7] was 0.00509 (inactive). The molecule was called inactive in test [8].

Turning to `c1cncc(Oc2cccc(Oc3cccnc3)c2)c1`, the cell count in test [1] came to 388. The inhibition in test [1] is -2.6% (inactive); in test [2], -116% (inactive); in test [4], -2.07% (inactive); in test [9] it was -16% (inactive). Further, in test [2], the nuclei count worked out at 133%. Also, the z-score in test [3] (setting [10]) was -0.336; in test [3] (setting [11]), 0.96; in test [3] (setting [12]), -0.973. The fluorescence slope in [5] was -0.426 (inactive). In addition, the NADPH fluorescence slope in test [6] is -1.4e-05 (inactive). In addition, the slope in test [7] is 0.00527 (inactive). Also, in test [8], the molecule was classed as inactive.

For `CSc1nnc(N(CCC#N)CCC#N)s1`, the cell count in test [1] is 351. In addition, the inhibition is -2.1% (inactive) in test [1], -46.6% (inactive) in test [2], 17% (inactive) in test [4] and 29.7% (inactive) in test [9]. In test [2], the nuclei count stood at 91%. In addition, the z-score in [3] (setting [10]) was 0.261; in test [3] (setting [11]), 1.77; in test [3] (setting [12]), -1.54. Moreover, the fluorescence slope in test [5] is -0.487 (inactive). For the same molecule, in [6], the NADPH fluorescence slope was -9.5e-06 (inactive). Moreover, the slope in test [7] is 0.0048 (inactive). Moreover, in test [8], the outcome was inactive.

For `O=C(O)C1CC=CCC1C(=O)N1CCN(c2nc(-c3ccccc3)c3ccccc3n2)CC1` (centres undefined), the cell count in [1] turned out to be 373. In addition, the inhibition is -16.9% (inactive) in [1], -48.5% (inactive) in [2], -5.26% (inactive) in [4] and 28.5% (inactive) in test [9]. The molecule also returned a nuclei count in test [2] of 165%. In addition, the z-score in test [3] (setting [10]) is -1.19; in test [3] (setting [11]) it was 1.08; in test [3] (setting [12]), 0.0489. In [5], the fluorescence slope is -0.305 (inactive). Also, in test [6], the NADPH fluorescence slope is -7.9e-05 (inactive). Besides, the slope in test [7] was 0.00497 (inactive). The call in [8] was inactive.

As to `CC(C)c1cc(NCCCN2CCOCC2)n2c(nc3ccccc32)c1C#N`, the cell count in [1] came out at 548. Further, the inhibition in test [1] is -21.3% (inactive); in test [2] it was -6.2% (inactive); in [4], 6.51% (inactive); in test [9], 5.12% (inactive). In test [2], this molecule displayed a nuclei count of 155%. The z-score in test [3] (setting [10]) was 1.24; in [3] (setting [11]), -0.267; in [3] (setting [12]), -1.5. Further, in [5], the fluorescence slope was -0.342 (inactive). For the same molecule, the NADPH fluorescence slope in [6] is -1.7e-06 (inactive). Besides, the slope in [7] was 0.00382 (inactive). In [8], the call was inactive.

Consider `O=C(O)CCCC(=O)Nc1ccn(-c2ccccc2)n1`, for which the cell count in test [1] worked out at 639. Moreover, the inhibition in test [1] is 3.1% (inactive); in test [2] it was -63.9% (inactive); in test [4], 20.3% (inactive); in [9], 11.2% (inactive). The molecule further registered a nuclei count in [2] of 142%. For the same molecule, the z-score in [3] (setting [10]) was 2.2; in [3] (setting [11]), -2.05; in test [3] (setting [12]) it was 0.525. In addition, in test [5], the fluorescence slope was -0.486 (inactive). Further, in [6], the NADPH fluorescence slope was -2.7e-05 (inactive). Moreover, the slope in test [7] is 0.00622 (inactive). For the same molecule, the molecule was called inactive in [8].

Consider `COc1ccc(C(=O)N2CCC(N3CCN(c4ccccc4)CC3)CC2)cc1OC`, for which the cell count in [1] stood at 420. Besides, the inhibition in test [1] was -28.9% (inactive); in [2], -222% (inactive); in [4], 17.7% (inactive); in test [9], 29.9% (inactive). Besides, the nuclei count in test [2] worked out at 170%. For the same molecule, the z-score in test [3] (setting [10]) is 1.05; in [3] (setting [11]), -0.675; in test [3] (setting [12]), -0.812. In addition, in test [5], the fluorescence slope is -0.348 (inactive). In addition, in [6], the NADPH fluorescence slope was 9.9e-06 (inactive). Besides, the slope in test [7] is 0.00411 (inactive). Further, the call in test [8] was inactive.

Values taken from PubChem BioAssay.
